Data on one compound can be found in publication PMC5831081 (Biochemistry, 2017).

In one data set the target is T1, CYP2B4 (Oryctolagus cuniculus, UniProt P00178, H226Y).
T1 sequence (P00178 with tags, fused parts or gaps H226Y): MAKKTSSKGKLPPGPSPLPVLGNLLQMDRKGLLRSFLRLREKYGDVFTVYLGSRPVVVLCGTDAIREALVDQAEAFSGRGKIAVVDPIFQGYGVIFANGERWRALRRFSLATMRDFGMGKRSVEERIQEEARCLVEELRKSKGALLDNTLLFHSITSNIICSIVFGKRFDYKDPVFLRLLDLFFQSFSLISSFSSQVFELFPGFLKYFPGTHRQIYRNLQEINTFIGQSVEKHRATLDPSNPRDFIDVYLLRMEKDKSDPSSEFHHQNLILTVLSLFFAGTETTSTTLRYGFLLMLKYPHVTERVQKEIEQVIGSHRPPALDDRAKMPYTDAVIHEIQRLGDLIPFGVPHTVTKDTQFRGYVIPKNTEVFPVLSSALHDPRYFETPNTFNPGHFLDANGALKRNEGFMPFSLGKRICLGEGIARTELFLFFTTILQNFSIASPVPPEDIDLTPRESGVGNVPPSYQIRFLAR
Nature of the data set: NADPH oxidation assay. In kind it is biochemical, rabbit. The conditions noted are these: CYP:POR:cyt b5 1:4:2, 20 μM inhibitor, 37 °C. Put shortly: (§1)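 Purified CYP2B was reconstituted with POR and cyt b5 at CYP:POR:cyt b5 1:4:2, or 0:4:2 for the partner-only control. Mixtures contained ligand (20 µM unless stated) and 1% acetone in 300 µL. After 5 min preincubation at 37 °C, 0.2 mM NADPH was added. NADPH consumption was recorded kinetically as the A340 decrease (ε 6.22 mM-1 cm-1). Rates are nmol/min/nmol P450, mean ± SD of three independent experiments.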

Another data set has as its target POR:cyt b5 (Rattus norvegicus, UniProt P00173+P00388). As to the kind of experiment: NADPH oxidation assay, redox partners only. In kind it is biochemical. As to conditions: control POR:cyt b5=4:2 without CYP; 20 μM 4-CPI; 37 °C. Put shortly: as §1

Chain of POR:cyt b5 (P00388 whole entry): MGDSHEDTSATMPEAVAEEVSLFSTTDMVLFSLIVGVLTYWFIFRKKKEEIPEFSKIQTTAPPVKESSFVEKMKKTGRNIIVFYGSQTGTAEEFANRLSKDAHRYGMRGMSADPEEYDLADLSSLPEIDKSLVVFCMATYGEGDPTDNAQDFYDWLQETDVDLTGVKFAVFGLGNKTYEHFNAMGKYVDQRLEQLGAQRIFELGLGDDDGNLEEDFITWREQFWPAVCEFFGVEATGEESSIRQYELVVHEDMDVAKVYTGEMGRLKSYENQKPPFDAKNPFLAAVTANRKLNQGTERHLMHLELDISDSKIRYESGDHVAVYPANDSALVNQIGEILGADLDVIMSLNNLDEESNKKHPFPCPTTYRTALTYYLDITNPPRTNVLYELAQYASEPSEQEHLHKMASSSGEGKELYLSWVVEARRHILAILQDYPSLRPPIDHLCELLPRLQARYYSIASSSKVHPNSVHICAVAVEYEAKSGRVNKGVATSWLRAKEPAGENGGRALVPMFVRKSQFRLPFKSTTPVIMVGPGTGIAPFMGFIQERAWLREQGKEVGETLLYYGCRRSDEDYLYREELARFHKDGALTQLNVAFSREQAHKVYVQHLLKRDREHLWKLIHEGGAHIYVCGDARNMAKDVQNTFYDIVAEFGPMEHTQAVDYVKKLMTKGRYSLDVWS
Chain of POR:cyt b5 (P00173 whole entry): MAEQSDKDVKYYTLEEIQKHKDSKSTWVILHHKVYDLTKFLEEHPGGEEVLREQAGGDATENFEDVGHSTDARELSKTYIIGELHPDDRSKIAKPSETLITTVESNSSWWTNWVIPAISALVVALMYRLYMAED

As for `Clc1ccc(-c2c[nH]cn2)cc1` [4-CPI, 4-(4-chlorophenyl)imidazole, reference compound], the values for the NADPH oxidation rate at CYP2B4 and at POR:cyt b5 were 10±1 nmol/min/nmolP450 and 12±1 nmol/min/nmolP450, respectively.
